Measured values reported in PMC11134341 (Chemical Science, 2024).

Experiments:
CYP199A4 F182A = biological target: T1, CYP199A4 F182A (Rhodopseudomonas palustris, UniProt Q2IU02, F183A); assay: UV-visible spectral titration of substrate binding
T1 sequence (Q2IU02 1-410 F183A): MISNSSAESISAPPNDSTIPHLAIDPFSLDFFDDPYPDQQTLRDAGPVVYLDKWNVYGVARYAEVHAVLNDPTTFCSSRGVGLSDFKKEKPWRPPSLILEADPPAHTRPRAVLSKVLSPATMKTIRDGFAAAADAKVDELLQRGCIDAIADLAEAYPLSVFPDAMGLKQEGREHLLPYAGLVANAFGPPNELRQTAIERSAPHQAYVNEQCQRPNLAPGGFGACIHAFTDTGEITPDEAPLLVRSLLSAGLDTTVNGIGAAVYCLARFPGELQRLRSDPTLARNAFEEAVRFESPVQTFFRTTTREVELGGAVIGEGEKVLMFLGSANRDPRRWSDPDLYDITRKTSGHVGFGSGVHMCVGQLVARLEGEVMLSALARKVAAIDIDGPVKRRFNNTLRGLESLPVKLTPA

CYP199A4 F182A/V355A = assay: H2O2-dependent O-demethylation of benzoic acid derivatives, F182A/V355A; format: biochemical, Rhodopseudomonas palustris; settings: catalyzed by F182A/V355A
Procedure, shortened: (§1)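 Purified CYP199A4 double mutant (1 μM), a methoxy-substituted benzoic acid substrate (2 mM) and H2O2 (10 mM, the only oxidant) in Tris–HCl pH 7.4 at 30 °C. Demethylation and further-oxidation products are quantified against a benzophenone internal standard and expressed as turnover number per P450.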

CYP199A4 F182A/P90A = assay: H2O2-dependent O-demethylation of benzoic acid derivatives, F182A/P90A; format: biochemical, Rhodopseudomonas palustris; settings: catalyzed by F182A/P90A; P450 1 μM, substrate 2 mM, H2O2 10 mM, Tris-HCl pH 7.4, 30 °C
Procedure, shortened: as §1

CYP199A4 (wild type) = settings: WT CYP199A4; cited from earlier work
CYP199A4 F182A/D251E = assay: H2O2-dependent O-demethylation, F182A/D251E; format: biochemical, Rhodopseudomonas palustris
Procedure, shortened: (§2)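 Enzyme (1 μM) is reacted with methoxy-substituted benzoic acid substrate (2 mM) and H2O2 (10 mM) as sole oxidant, in Tris–HCl pH 7.4 at 30 °C. Demethylation products are quantified chromatographically against a benzophenone internal standard, and activity is expressed as turnover number.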

CYP199A4 F182A/D251H = assay: H2O2-dependent O-demethylation, F182A/D251H; format: biochemical, Rhodopseudomonas palustris
Procedure, shortened: as §2

[1] = system: engineered CYP199A4 peroxygenase variants; assay: O-demethylation by the library of engineered CYP199A4 peroxygenase variants; format: biochemical, Rhodopseudomonas palustris; settings: H2O2-dependent reaction

SMILES | O-demethylation / conversion by the examined CYP199A4 variants (in words) [1] | further results
COc1c(C)cc(C(=O)O)cc1C [Compound 12, 3,5-dimethyl-4-methoxy benzoic acid] | – | Kd (CYP199A4 F182A): 123 µM; product formed (in words) (CYP199A4 F182A/V355A; H2O2-dependent reaction): a single product (not 3,5-dimethyl-4-hydroxybenzoic acid)
COc1ccc(C(=O)O)cc1 [Compound 1, 4-methoxybenzoic acid] | – | TON of demethylation product (CYP199A4 F182A/P90A): 1100 μM (μM P450)^−1; catalytic turnover number (TON) of H2O2-dependent demethylation (CYP199A4 (wild type)): 6 μM (μM P450)^−1; reduction of catalytic activity compared with F182A (CYP199A4 F182A/D251E): 50 fold; reduction of catalytic activity compared with F182A (CYP199A4 F182A/D251H): 50 fold
COc1cccc(C(=O)O)c1OC [Compound 8, 2,3-dimethoxybenzoic acid] | not converted | –
COc1ccc(C(=O)O)cc1[N+](=O)[O-] [Compound 17, 4-methoxy-3-nitrobenzoic acid] | – | TON of demethylation product (CYP199A4 F182A/P90A): 926 μM (μM P450)^−1; TON of over-oxidation product 4,5-dihydroxy-3-nitrobenzoic acid (CYP199A4 F182A/P90A): 416 μM (μM P450)^−1
COc1ccc(OC)c(C(=O)O)c1 [Compound 7, 2,5-dimethoxybenzoic acid] | not converted | –
COc1c(Cl)cc(C(=O)O)cc1Cl [Compound 15, 3,5-dichloro-4-methoxy benzoic acid] | no conversions detected | –
COc1ccc(C(=O)O)cc1C [Compound 11, 3-methyl-4-methoxybenzoic acid] | – | TON of demethylation (CYP199A4 F182A/V355A; P450 1 μM, substrate 2 mM, H2O2 10 mM, Tris-HCl pH 7.4, 30 °C): 1290 μM (μM P450)^−1
COc1cc(C(=O)O)cc(OC)c1OC [Compound 9, 3,4,5-trimethoxy benzoic acid] | no conversions detected | –
COc1cc(C(=O)O)cc(OC)c1O [Compound 21, 4-hydroxy-3,5-dimethoxybenzoic acid] | did not convert | –
COc1cccc(C(=O)O)c1 [Compound 2, 3-methoxybenzoic acid] | can be demethylated | –
COc1cc(C(=O)O)ccc1O [Compound 20, 4-hydroxy-3-methoxybenzoic acid] | not demethylated | –
COc1ccccc1C(=O)O [Compound 3, 2-methoxybenzoic acid] | no reaction product was detected | –
COc1cc(OC)cc(C(=O)O)c1 [Compound 6, 3,5-dimethoxybenzoic acid] | can be demethylated | –
